Measurements published in ChEMBL document CHEMBL3612021, “Structure-kinetics relationships of Capadenoson derivatives as adenosine A1 receptor agonists” (Eur J Med Chem, 2015).
pEC50: −log10 of the molar value.

Tests used:
[1] = target: T1, Adenosine receptor A1 (Homo sapiens) (UniProt P30542); test: Displacement of [3H]DPCPX from human adenosine A1 receptor expressed in CHO cell membranes assessed as association rate constant by competition association assay
T1 sequence (whole entry): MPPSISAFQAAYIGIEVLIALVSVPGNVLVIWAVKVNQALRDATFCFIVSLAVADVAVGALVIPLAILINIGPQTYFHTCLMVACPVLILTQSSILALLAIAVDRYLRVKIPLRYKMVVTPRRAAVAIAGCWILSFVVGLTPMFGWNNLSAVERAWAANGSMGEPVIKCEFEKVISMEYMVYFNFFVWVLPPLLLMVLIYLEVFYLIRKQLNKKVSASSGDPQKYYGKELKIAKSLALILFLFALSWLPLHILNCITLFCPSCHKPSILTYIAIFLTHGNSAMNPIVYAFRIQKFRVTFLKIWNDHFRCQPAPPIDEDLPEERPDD
How it was run: (§1)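 Competition association assay on CHO cell membranes stably expressing hA1, with [3H]DPCPX as tracer. kon and koff come from these association curves (n ≥ 3, ± SEM). Residence time is shown alongside koff and corresponds to 1/koff in minutes.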

[2] = target: T1, Adenosine receptor A1 (Homo sapiens); test: Displacement of [3H]DPCPX from human adenosine A1 receptor expressed in CHO cell membranes assessed as kinetic rate index by measuring ratio of binding at earlier and later time points by competition association assay
How it was run: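 Dual-point competition association assay with [3H]DPCPX on CHO membranes stably expressing hA1. Specific binding is read at two time points in the presence of the test ligand. KRI is the ratio of binding at the earlier to the later time point (n = 2; both values reported).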

[3] = target: T1, Adenosine receptor A1 (Homo sapiens); test: Displacement of [3H]DPCPX from human adenosine A1 receptor expressed in CHO cell membranes assessed as residence time by competition association assay; how it was run: as §1
[4] = target: T1, Adenosine receptor A1 (Homo sapiens); test: Displacement of [3H]DPCPX from human adenosine A1 receptor expressed in CHO cell membranes assessed as dissociation rate constant by competition association assay; how it was run: as §1
[5] = target: T1, Adenosine receptor A1 (Homo sapiens); test: Displacement of [3H]DPCPX from human adenosine A1 receptor expressed in CHO cell membranes at 1 uM by competition association assay
[6] = target: T1, Adenosine receptor A1 (Homo sapiens); test: Agonist activity at human adenosine A1 receptor expressed in CHO cell membranes by [35S]GTPgammaS binding assay relative to 100 uM CPA; format: functional
How it was run: (§2)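 CHO-hA1 membrane homogenates (3 µg) equilibrated 30 min at 25 °C in 50 mM Tris, 100 mM NaCl, 5 mM MgCl2, 1 mM EDTA, 1 mM DTT, 0.05% BSA, pH 7.4, with 3 µM GDP, saponin and ligand over a concentration range. [35S]GTPγS then added (final 0.3 nM) and incubated 90 min at 25 °C. Filtration on GF/B, ice-cold washes, scintillation counting. n = 3.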

[7] = target: Adenosine receptor A2a (Homo sapiens) (UniProt P29274); test: Displacement of [3H]ZM241385 from human adenosine A2A receptor expressed in HEK293 cell membranes at 1 uM by competition association assay
Chain of Adenosine receptor A2a (Homo sapiens) (P29274 whole entry): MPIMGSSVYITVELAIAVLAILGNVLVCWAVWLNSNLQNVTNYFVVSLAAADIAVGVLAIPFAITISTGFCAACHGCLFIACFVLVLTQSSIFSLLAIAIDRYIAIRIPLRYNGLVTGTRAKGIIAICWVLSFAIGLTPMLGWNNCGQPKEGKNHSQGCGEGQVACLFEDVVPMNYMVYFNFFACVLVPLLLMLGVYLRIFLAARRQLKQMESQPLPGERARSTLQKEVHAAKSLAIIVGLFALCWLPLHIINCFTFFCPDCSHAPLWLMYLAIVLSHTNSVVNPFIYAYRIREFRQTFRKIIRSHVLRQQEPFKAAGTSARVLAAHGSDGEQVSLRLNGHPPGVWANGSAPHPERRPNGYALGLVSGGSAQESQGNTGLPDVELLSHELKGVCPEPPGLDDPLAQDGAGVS

[8] = target: T2, Adenosine receptor A2b (Homo sapiens) (UniProt P29275); test: Displacement of [3H]PSB603 from human adenosine A2B receptor expressed in CHO cell membranes at 1 uM by competition association assay
T2 sequence (whole entry): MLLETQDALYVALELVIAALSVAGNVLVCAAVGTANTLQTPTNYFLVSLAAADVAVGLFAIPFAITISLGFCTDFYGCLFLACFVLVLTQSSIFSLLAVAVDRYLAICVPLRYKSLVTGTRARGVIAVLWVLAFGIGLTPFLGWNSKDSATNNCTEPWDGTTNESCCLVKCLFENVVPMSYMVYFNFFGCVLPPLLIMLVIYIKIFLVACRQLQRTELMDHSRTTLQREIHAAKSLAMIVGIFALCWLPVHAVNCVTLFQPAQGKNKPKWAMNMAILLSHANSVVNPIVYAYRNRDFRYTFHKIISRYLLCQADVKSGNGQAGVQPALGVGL
How it was run: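 Single-point test at 1 µM measuring percent displacement of specific [3H]PSB603 binding on CHO membranes stably expressing human A2B receptors.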

Adenosine receptor A1 = target: T3, Adenosine receptor A1 (Homo sapiens, UniProt P30542); test: Agonist activity at human adenosine A1 receptor expressed in CHO cell membranes by [35S]GTPgammaS binding assay; format: functional; how it was run: as §2
T3 sequence (P30542 whole entry): T1 sequence (whole entry)

[9] = target: Adenosine receptors; A1 & A3 (Homo sapiens) (UniProt P30542+P0DMS8); test: Selectivity for human adenosine A1 receptor expressed in CHO cell membranes over human adenosine A3 receptor expressed in CHO cell membrane; format: cell-based
[10] = target: T4, Adenosine receptor A3 (Homo sapiens) (UniProt P0DMS8); test: Displacement of [3H]PSB11 from human adenosine A3 receptor expressed in CHO cell membranes at 1 uM by competition association assay
T4 sequence (whole entry): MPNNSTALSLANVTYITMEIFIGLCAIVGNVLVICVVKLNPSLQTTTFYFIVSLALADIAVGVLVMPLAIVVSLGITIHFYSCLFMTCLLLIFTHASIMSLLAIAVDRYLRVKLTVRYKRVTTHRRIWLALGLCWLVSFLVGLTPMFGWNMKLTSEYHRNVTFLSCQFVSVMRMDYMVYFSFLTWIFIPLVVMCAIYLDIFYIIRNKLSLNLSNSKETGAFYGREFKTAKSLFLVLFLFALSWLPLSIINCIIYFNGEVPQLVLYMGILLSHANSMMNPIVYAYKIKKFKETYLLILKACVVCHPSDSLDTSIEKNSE
How it was run: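 Single-point screen at 1 µM measuring displacement of specific [3H]PSB11 binding on CHO cell membranes stably expressing human A3 receptors.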

| K [1] | Ratio [2] | TIME [3] | K [4] | inhibition [5] | Emax [6] | inhibition [7] | inhibition [8] | pEC50 (Adenosine receptor A1) | Selectivity ratio [9] | inhibition [10] | SMILES |
| --- | --- | --- | --- | --- | --- | --- | --- | --- | --- | --- | --- |
| 7.7 ×10⁵ /M/min | 1.6 | 0.667 h | 0.025 min⁻¹ | > 80% | – | – | – | – | – | – | COc1ccc(-c2c(C#N)c(N)nc(SCc3csc(-c4cccc(Cl)c4)n3)c2C#N)cc1 |
| – | 1.23 | – | – | > 80% | 105% | 0% | 63% | 8.72 | > 100 | 27% | COc1ccc(-c2c(C#N)c(N)nc(SCc3csc(-c4ccccc4)n3)c2C#N)cc1 |
| 2.6 ×10⁶ /M/min | 2.55 | 2.2 h | 0.0076 min⁻¹ | > 80% | 83% | 5.8% | 20% | 8.54 | > 100 | 19% | COc1ccc(-c2c(C#N)c(N)nc(SCc3csc(-c4ccc(Cl)cc4)n3)c2C#N)cc1 |
| 1.1 ×10⁶ /M/min | 2.35 | 0.877 h | 0.019 min⁻¹ | – | – | – | – | – | – | – | COc1ccc(-c2c(C#N)c(N)nc(SCc3csc(-c4ccc(Cl)c(Cl)c4)n3)c2C#N)cc1 |
| 9.4 ×10⁵ /M/min | 1.53 | 0.695 h | 0.024 min⁻¹ | > 80% | – | – | – | – | – | – | COc1ccc(-c2c(C#N)c(N)nc(SCc3csc(-c4ccccc4Cl)n3)c2C#N)cc1 |
| 4.6 ×10⁶ /M/min | 1.56 | 0.505 h | 0.033 min⁻¹ | – | – | – | – | – | – | – | COc1ccc(-c2c(C#N)c(N)nc(SCc3csc(-c4ccc(F)cc4)n3)c2C#N)cc1 |
| 1.6 ×10⁶ /M/min | 2.07 | 1.51 h | 0.011 min⁻¹ | > 80% | – | – | – | – | – | – | COc1ccc(-c2c(C#N)c(N)nc(SCc3csc(-c4ccc(I)cc4)n3)c2C#N)cc1 |

Second part, the molecule before the results:

| SMILES | K [1] | Ratio [2] | TIME [3] | K [4] | inhibition [5] | Emax [6] | inhibition [7] | inhibition [8] | pEC50 (Adenosine receptor A1) | Selectivity ratio [9] | inhibition [10] |
| --- | --- | --- | --- | --- | --- | --- | --- | --- | --- | --- | --- |
| N#Cc1c(N)nc(SCc2csc(-c3ccc(Cl)cc3)n2)c(C#N)c1-c1ccc2c(c1)OCO2 | 2.4 ×10⁶ /M/min | 2 | 1.04 h | 0.016 min⁻¹ | > 80% | – | – | – | – | – | – |
| COc1ccc(-c2c(C#N)c(N)nc(SCc3csc(-c4ccc(Br)cc4)n3)c2C#N)cc1 | 2.4 ×10⁶ /M/min | 1.55 | 0.833 h | 0.02 min⁻¹ | > 80% | – | – | – | – | – | – |
| COc1ccc(-c2c(C#N)c(N)nc(SCc3nc(-c4ccc(Cl)cc4)sc3Cl)c2C#N)cc1 | 1.4 ×10⁶ /M/min | 1.79 | 0.595 h | 0.028 min⁻¹ | – | – | – | – | – | – | – |
| COc1ccc(-c2c(C#N)c(N)nc(SCc3csc(-c4ccc(Cl)cn4)n3)c2C#N)cc1 | 3.4 ×10⁶ /M/min | 1.64 | 0.477 h | 0.035 min⁻¹ | > 80% | – | – | – | – | – | – |
| N#Cc1c(N)nc(SCc2csc(-c3ccc(Cl)cc3)n2)c(C#N)c1-c1ccc(O)cc1 | 4.3 ×10⁶ /M/min | 2.07 | 0.595 h | 0.028 min⁻¹ | > 80% | – | – | – | – | – | – |
| COc1ccc(-c2c(C#N)c(N)nc(SCc3csc(N4CCOCC4)n3)c2C#N)cc1 | – | 1.12 | – | – | > 80% | 104% | 0% | 0% | 8.72 | > 100 | 51% |
| COc1ccc(-c2c(C#N)c(N)nc(SCc3cscn3)c2C#N)cc1 | – | 1 | – | – | – | 55% | 0% | – | 8.82 | > 100 | 50% |
| COc1ccc(-c2c(C#N)c(N)nc(SCc3csc(-c4ccc(Br)cn4)n3)c2C#N)cc1 | 1.4 ×10⁶ /M/min | 1.71 | 0.555 h | 0.03 min⁻¹ | > 80% | – | – | – | – | – | – |
| N#Cc1c(N)nc(SCc2csc(-c3ccc(Cl)cc3)n2)c(C#N)c1-c1ccc(OCCO)cc1 [CAPADENOSON] | 2.4 ×10⁷ /M/min | 1.42 | 0.463 h | 0.036 min⁻¹ | > 80% | 97% | 0% | 2.5% | 8.96 | > 100 | 1.2% |
| COc1ccc(-c2c(C#N)c(N)nc(SCc3csc(-c4ccccn4)n3)c2C#N)cc1 | – | 1.08 | – | – | > 80% | 99% | 0% | 0% | 8.12 | > 100 | 22% |
